Inconclusive results are not listed.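 The calls were made as follows, unless noted: active = viability increase at or above a cutoff of the median across tested compounds plus 3 SD (cut at about 8.5% in these data, passing the limit was not always enough); inconclusive = some gains above the cutoff, reason not given; inactive = the rest.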
How the values were obtained:
[1] = OD615 S. cerevisiae growth inhibition, permissive medium, pilot counter-assay, permissive growth control for S. cerevisiae lifespan shortening project (AID 705;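 active = growth inhibition above 25% in both replicates, a cutoff set 3 SD above the mean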); settings: OD615, 24 h, at 10 µM, stronger effect = higher value
Summary of the method: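 System: Engineered DeaD yeast | Buffer or medium: SC raffinose/galactose permissive medium | Incubation: Cells pre-grown 4 h, then 24 h compound exposure, 30 °C humidified | Measured by: Absorbance (optical density) at 615 nm | Read-out: Reduction in yeast growth (OD615)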

[2] = Restrictive medium S. cerevisiae growth inhibition, OD615, pilot screen of yeast lifespan reduction project, restrictive growth control (AID 706;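 active = growth inhibition above a set limit, 3 SD over mean compound inhibition, in both replicates, cut at about 43% in these data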;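 also: modified DeaD lifespan yeast strain shifted to restrictive glucose medium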); settings: OD615, 48 h, at 10 µM, stronger effect = higher value
Summary of the method: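 Material: modified S. cerevisiae; Medium: glucose-based CSMM-D restrictive medium; Compound dosing: one concentration, 10 µM final, 0.25% DMSO; Incubation: 48 h compound exposure at 30 °C; Measured by: OD615.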

[3] = viability gain of MRP-1-high H69AR cells under doxorubicin, pilot screen, MRP-1 activator project, CellTiter-Glo, duplicate (AID 807); settings: H69AR viability with doxorubicin, CellTiter-Glo luminescence; at 10 µM; stronger effect = higher value;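 also: compound pretreatment 18-22 h then 72 h combined with doxorubicin; 0% = doxorubicin alone and 100% = vehicle without doxorubicin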
[4] = growth suppression of beta-catenin knockout HCT116, pilot screen, human colon tumor cells (AID 823;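 active = cell viability at or below a set limit in both duplicate runs, the limit being the all-compound median minus 4 SD, cut at about 23% in these data, passing the limit was not always enough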;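 also: 0% = wells killed by 20 µM Hyamine and 100% = untreated DMSO cell wells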); settings: CellTiter-Glo, 60 h, at 10 µM, stronger effect = lower value
[5] = growth suppression of PTEN-deleted HCT116, pilot screen, cell-based, HCT116 clonal line, CellTiter-Glo (AID 824;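 active = viability at or below 27.92% in each of two runs, the all-compound median minus 4 SD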;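 also: 0% = 20 µM Hyamine control and 100% = vehicle cell control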); settings: 60 h, at 10 µM, stronger effect = lower value
[6] = inhibitors of the yeast RAM network, pilot screen, dse1pr::URA3 reporter, 5-FOA selection (AID 869;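 active = inhibition over a set limit, the all-compound mean plus 3 SD, in both replicate runs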;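 also: 0% = DMSO wells with no growth and 100% = 10 µM 1-NA-PP1 with full growth; RAM network block rescues cells from 5-FOA so hits raise OD615 growth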); settings: S. cerevisiae dse1pr::URA3 5-FOA growth, OD615, 2 d; at 10 µM; stronger effect = higher value; strain carries analog-sensitive mutant Cbk1 kinase
[7] = RAM signaling pathway blockade in yeast – S. cerevisiae, Pdr1DBD-CYC8 efflux-inhibited sensitized strain, primary screen (AID 1298;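 active = RAM network inhibition above 8.4% in each of two replicates, 3 SD over the compound average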;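 also: 0% = DMSO untreated cells without growth and 100% = 10 µM 1-NA-PP1 full growth; higher means more yeast growth rescued from 5-FOA killing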); settings: S. cerevisiae cbk1-as DSE1-URA3 strain, 5-FOA growth OD615, 2 d; at 50 µM; stronger effect = higher value

CN(CCNC(=O)C1(O)c2ccccc2NC(=O)N1c1ccccc1)Cc1ccccc1 (stereo not drawn)
inactive: growth inhibition [1] -15.6% | growth inhibition [2] -17.7% | viability increase [3] -2.03% | viability [4] 95.8% | viability [5] 93.2% | inhibition [6] 0.43% | RAM network inhibition [7] 2.02%

O=C1c2ccccc2C(=O)N1CCC(=O)N1CCCc2ccccc21
inactive: growth inhibition [1] -19.9% | growth inhibition [2] -13.7% | viability increase [3] -0.26% | viability [4] 93.8% | viability [5] 96.8% | inhibition [6] 2.32% | RAM network inhibition [7] 7.36%

O=C(Nc1ccccc1Cl)N1CCN(c2ccc3nnc(-c4ccccc4)n3n2)CC1
inactive: growth inhibition [1] 6.99% | growth inhibition [2] 29.4% | viability increase [3] -4.19% | viability [4] 79.4% | viability [5] 74.8% | inhibition [6] 0.435% | RAM network inhibition [7] 2.07%

Cc1csc(=N)n1-c1ccc(Cl)cc1
inactive: growth inhibition [1] -6.4% | growth inhibition [2] -7.49% | viability increase [3] 0.86% | viability [4] 82.5% | viability [5] 80.7% | inhibition [6] 1.35% | RAM network inhibition [7] 9.58%

CCC1CCCCN1Cc1nc2c(c(=O)n(C)c(=O)n2C)n1Cc1ccccc1 (stereo not drawn)
inactive: growth inhibition [1] 6.88% | growth inhibition [2] -0.26% | viability increase [3] 3.7% | viability [4] 75.3% | viability [5] 74.4% | inhibition [6] 2.1% | RAM network inhibition [7] 2.14%

COc1ccc(CCN=C2SCC(=O)N2C)cc1OC
inactive: growth inhibition [1] 3.32% | growth inhibition [2] 1.86% | viability increase [3] -0.79% | viability [4] 102% | viability [5] 97% | inhibition [6] 2.14% | RAM network inhibition [7] 6.13%

CCCC(=O)C1=C(O)C(C(=O)OC)C(C)(C)CC1=NC (stereo not drawn)
inactive: growth inhibition [1] -14.5% | growth inhibition [2] -12.3% | viability increase [3] 0.12% | viability [4] 95.3% | viability [5] 94.9% | inhibition [6] 0.54% | RAM network inhibition [7] 0.46%

Cc1ccc(C(C(=O)NC2CCCC2)N2CCCCC2)cc1 (stereo not drawn)
inactive: growth inhibition [1] -2.54% | growth inhibition [2] -13.5% | viability increase [3] -1.32% | viability [4] 86.9% | viability [5] 90.6% | inhibition [6] 2.38% | RAM network inhibition [7] 5.61%

COc1cccc(-n2c(Cc3cc(=O)[nH]c(=O)[nH]3)nnc2SCC(=O)Nc2ccccc2)c1
inactive: growth inhibition [1] -5.92% | growth inhibition [2] -2.63% | viability increase [3] -0.3% | viability [4] 107% | viability [5] 97.8% | inhibition [6] 1.61% | RAM network inhibition [7] 0.67%

Cc1nnc(NC(=O)CSc2nnc(Cc3cccn3C)n2C)s1
inactive: growth inhibition [1] -3.1% | growth inhibition [2] 24.4% | viability increase [3] -0.3% | viability [4] 98.8% | viability [5] 104% | inhibition [6] 0.91% | RAM network inhibition [7] 1.93%

Cn1c(=O)oc2cc(S(=O)(=O)N3CCCC(C(=O)Nc4ccc5c(c4)OCCO5)C3)ccc21 (stereo not drawn)
inactive: growth inhibition [1] -0.19% | growth inhibition [2] -4.89% | viability increase [3] -1.81% | viability [4] 89.5% | viability [5] 90% | inhibition [6] 1.42% | RAM network inhibition [7] 1.66%

Cn1c(C(=O)N2CCC(C(=O)N3CCOCC3)CC2)cc2sccc21
inactive: growth inhibition [1] -9.67% | growth inhibition [2] -7.13% | viability increase [3] 1.85% | viability [4] 98.7% | viability [5] 98.8% | inhibition [6] 0.59% | RAM network inhibition [7] 0.9%

CCOC(=O)C1C(=O)CC(C)(O)C(C(=O)OCC)C1c1cccs1 (stereo not drawn)
inactive: growth inhibition [1] -3.39% | growth inhibition [2] -20.4% | viability increase [3] -2.92% | viability [4] 90% | viability [5] 89.2% | inhibition [6] 2.07% | RAM network inhibition [7] 4.69%

COc1ccc2[nH]c(C)c(CCN3C(=O)C4C5C=CC(C5)C4C3=O)c2c1 (stereo not drawn)
inactive: growth inhibition [1] -3.19% | growth inhibition [2] 5.9% | viability increase [3] -2.43% | viability [4] 106% | viability [5] 94.9% | inhibition [6] 0.285% | RAM network inhibition [7] 4.02%

COc1ccccc1Nc1nc(N)nc(CN2CCOCC2)n1
inactive: growth inhibition [1] -12.9% | growth inhibition [2] -6.13% | viability increase [3] -0.98% | viability [4] 108% | viability [5] 101% | inhibition [6] 0.845% | RAM network inhibition [7] 3.74%

COc1ccc(-c2nnc(SCC(=O)NC(C)c3ccccc3)o2)cc1OC (stereo not drawn)
inactive: growth inhibition [1] -1.92% | growth inhibition [2] -14.2% | viability increase [3] -1.24% | viability [4] 106% | viability [5] 96% | inhibition [6] 1.04% | RAM network inhibition [7] 1.77%

COc1ccc(OC)c2[nH]c(=O)c(CCNC(=O)C(C)(C)C)cc12
inactive: growth inhibition [1] -5.16% | growth inhibition [2] -4.56% | viability increase [3] 1.19% | viability [4] 105% | viability [5] 102% | inhibition [6] 0.23% | RAM network inhibition [7] 0.89%

Cc1ccccc1N(CC(=O)NCCSCc1ccco1)S(C)(=O)=O
inactive: growth inhibition [1] -4.43% | growth inhibition [2] -7.72% | viability increase [3] -3.94% | viability [4] 93.1% | viability [5] 95.5% | inhibition [6] -0.58% | RAM network inhibition [7] 7.43%

Cc1oc2c(c(=O)c1C)C(=O)CC(c1ccccc1)C2 (stereo not drawn)
inactive: growth inhibition [1] -10.3% | growth inhibition [2] -15.9% | viability increase [3] -3.41% | viability [4] 88.5% | viability [5] 91% | inhibition [6] 0.115% | RAM network inhibition [7] -1.15%

CCn1c(C(=O)N2CCc3ccccc3C2)cc2sccc21
inactive: growth inhibition [1] -11.6% | growth inhibition [2] -2.25% | viability increase [3] -0.05% | viability [4] 84.1% | viability [5] 74.5% | inhibition [6] 0.465% | RAM network inhibition [7] 4.84%

O=C(Cn1nc(-c2ccc(Cl)cc2)ccc1=O)NCCN1CCOCC1
inactive: growth inhibition [1] -3.21% | growth inhibition [2] -12.3% | viability increase [3] -1.27% | viability [4] 100% | viability [5] 100% | inhibition [6] 0.355% | RAM network inhibition [7] 7.69%

CCOC(=O)C1CCN(C(=O)CN(c2ccc(OC)c(OC)c2)S(=O)(=O)c2ccccc2)CC1
inactive: growth inhibition [1] -2.99% | growth inhibition [2] -7.61% | viability increase [3] 0.05% | viability [4] 104% | viability [5] 94.6% | inhibition [6] 1.19% | RAM network inhibition [7] 6.25%

Cc1cc2oc(C(=O)NCc3ccncc3)c(C)c2cc1C
inactive: growth inhibition [1] -3.59% | growth inhibition [2] 10.7% | viability increase [3] 0.54% | viability [4] 96.4% | viability [5] 89.6% | inhibition [6] 0.7% | RAM network inhibition [7] -0.89%

CC(=O)NC(CCS(C)(=O)=O)C(=O)Nc1ccc(Cl)c(Cl)c1 (stereo not drawn)
inactive: growth inhibition [1] -4.26% | growth inhibition [2] -6.39% | viability increase [3] -1.98% | viability [4] 96.9% | viability [5] 89.6% | inhibition [6] 1.11% | RAM network inhibition [7] 1.53%

Reference: PubChem BioAssay
